Source: PubChem
Hits are enriched below; roughly 1.8% of the tested compounds scored in any of these assays.
PME-1 inh – PME-1 inhibitors via competitive probe labeling, primary screen, biochemical, fluorescence polarization, FP-Rh probe, HTS. recombinant PME-1. Protein phosphatase methylesterase 1 (Homo sapiens), Q9Y570. inhibition, % at 5.9 µM. AID 2130, 2009. actives 0.53% (n = 320,000);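 active = inhibition above the campaign mean of all compounds plus 3 SD, cut at about 26% in these data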;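 also: competitive labeling of PME-1 active site by serine hydrolase directed probe; 0% = PME-1 with DMSO and 100% = wells lacking PME-1 enzyme; inhibitors block probe labeling so polarization falls and inhibition rises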
SIAE primary – human SIAE inhibitors, primary screen, biochemical, fluorescence polarization, FP-Rh probe, 1536-well HTS; Sialate O-acetylesterase (Homo sapiens), Q9HAT2; SIAE FP-Rh probe binding; inhibition, % at 9.66 µM; actives 0.69% (n = 370,000);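 active = inhibition above a cutoff: mean of compounds within the control limits plus 3 SD of those, cut at about 17% in these data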;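 also: 0% = plate median of compound wells and 100% = probe without SIAE protein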
ABHD4 inh – ABHD4 inhibitors, primary screen, biochemical, fluorescence polarization, mouse; (Lyso)-N-acylphosphatidylethanolamine lipase (Mus musculus), Q8VD66; purified mABHD4, FP-Rh probe fluorescence polarization; inhibition, % at 8.92 µM; actives 0.54% (n = 370,000);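 active = inhibition exceeding the mean over every tested compound plus 3 SD, cut at about 30% in these data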;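 also: 0% = plate median of compound wells and 100% = S159A mutant with DMSO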
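Assay system: mABHD4 protein; medium: HEPES pH 7.0, NaCl, Pluronic buffer; dosing: 8.92 µM, single dose; schedule: 45 min + 60 min at 25 °C; signal: FP readout, ex 525 nm / em 598 nm; read-out: normalized percent inhibition of probe labeling; repeats: single replicate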
TCR CD3 inh – inhibitors of human TCR-CD3 interaction, primary screen, biochemical, fluorescence, TAMRA-labeled TCR probe; inhibition, % at 9.4 µM; T-cell receptor (TCR); actives 0.37% (n = 360,000); AID 651800, 2012;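 also: recombinant mutant TCR 2C K166C tagged with TAMRA read by polarization; 0% = receptor in buffer alone and 100% = receptor with positive control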
HTRA1 inh – HTRA1 serine protease inhibitors, primary screen, biochemical, fluorescence polarization, HTS; actives 0.5% (n = 340,000); inhibition, % at 5.96 µM; Q92743; recombinant HTRA1, FP-rhodamine activity-based probe; in the data active = inhibition above about 36%;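 also: 0% = enzyme with DMSO and 100% = wells lacking enzyme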
Target sequence (Q92743 whole entry, looked up): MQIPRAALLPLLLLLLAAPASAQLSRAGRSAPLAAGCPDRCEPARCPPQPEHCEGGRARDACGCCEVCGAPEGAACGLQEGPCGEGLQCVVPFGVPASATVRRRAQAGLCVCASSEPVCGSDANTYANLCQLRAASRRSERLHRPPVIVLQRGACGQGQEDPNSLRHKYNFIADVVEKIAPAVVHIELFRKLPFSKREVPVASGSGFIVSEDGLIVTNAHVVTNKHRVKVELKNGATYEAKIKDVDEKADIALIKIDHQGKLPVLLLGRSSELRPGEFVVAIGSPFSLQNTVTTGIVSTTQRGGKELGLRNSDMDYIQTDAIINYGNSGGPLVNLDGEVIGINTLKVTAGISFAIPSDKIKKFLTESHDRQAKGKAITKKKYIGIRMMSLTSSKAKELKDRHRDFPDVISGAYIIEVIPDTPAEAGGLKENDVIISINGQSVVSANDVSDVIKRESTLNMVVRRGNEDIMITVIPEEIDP
Fam108B counter – mouse Fam108B serine hydrolase inhibitors, primary screen, counter-screen for RBBP9 inhibitor project, biochemical, fluorescence polarization; inhibition, % at 9.51 µM; actives 0.33% (n = 300,000); recombinant Fam108B, FP-Rh probe fluorescence polarization;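 active = inhibition above the screen mean inhibition plus 3 SD, computed separately per campaign, cut at about 18% in these data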;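 also: inhibitors lower polarization as less probe binds the enzyme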
BSA probe FL – compounds interfering with TAMRA-BSA probe, counter-screen for TCR-CD3 interaction inhibitor project, biochemical, fluorescence, TAMRA-labeled BSA; shares compounds with TCR CD3 inh; TAMRA-labeled BSA probe fluorescence counterscreen; inhibition, % at 9.4 µM; actives 10% (n = 1,200); AID 652035, 2013; in the data active = inhibition above about 23%;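 also: 0% = buffer low control and 100% = reference high control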
TCR-CD3 inh conf – TCR-CD3 interaction inhibitors, retest, confirmation, biochemical, fluorescence, TAMRA-labeled TCR probe | shares compounds with TCR CD3 inh | TAMRA-labeled TCR probe fluorescence binding assay | inhibition, % at 9.4 µM | actives 48% (n = 1,200) | AID 652036, 2013
Numbers without * were called inactive; · = not tested or not shown. Rule as the data show it, unless noted: active = inhibition above about 19%; inactive = the rest.

SMILES	PME-1 inh	SIAE primary	ABHD4 inh	TCR CD3 inh	HTRA1 inh	Fam108B counter	BSA probe FL	TCR-CD3 inh conf
CC1=C[C@]2(C[N+](Cc3ccccc3)=C(N)N2)n2c(=O)n(-c3ccccc3)c(=O)n2C1	·	2	3	·	·	·	·	·
C[C@H](CO)N1C[C@H](C)[C@@H](CN(C)S(=O)(=O)c2cccs2)Oc2ccc(NC(=O)Nc3ccc(C(F)(F)F)cc3)cc2C1=O	·	-210	-111	28*	-123	·	8	19*
C[C@@H]1CN([C@H](C)CO)C(=O)c2cc(NC(=O)Nc3ccc(C(F)(F)F)cc3)ccc2O[C@H]1CN(C)S(=O)(=O)c1cccs1	·	-195	-135	43*	-158	·	10	23*
O=C(CCc1c[nH]c2ccccc12)Nc1ccc(S(=O)(=O)Nc2ncccn2)cc1	-11	11	2	-4	-1	-7	·	·
Cc1ccc(NCc2nc3ccccc3n2C)cc1	-2	-2	3	9	-2	1	·	·
Nn1c(SCC(=O)Nc2cccc3ccccc23)nnc1-c1n[nH]c2c1CCC2	·	0	4	·	·	·	·	·
C[N+](C)(CCOc1ccccc1)Cc1ccccc1 (tested in a mixture with another compound)	3	14	4	11	7	6	·	·
Oc1ccc(-c2cn3c(n2)SCC3)cc1O	-7	7	23	38*	33	1	-7	33*
COC(=O)C1CN(Cc2ccc(Cl)cc2)CCS(=O)(=O)N1Cc1cn(Cc2ccccc2)nn1 (configuration not stated)	·	2	3	·	·	·	·	·
COCCN(C(=O)COC(=O)c1cc2c(s1)CCC2)c1c(N)n(Cc2ccccc2)c(=O)[nH]c1=O	-12	9	20	27*	7	14	-15	37*
Cc1cccc(-n2c(O)c(C=Nc3cc(O)ccc3C)c3ccccc3c2=O)n1	3	16	1	37*	-2	-1	-21	6
O=C(O)c1ccccc1C(=O)Nc1ccc(S(=O)(=O)Nc2nccs2)cc1	1	2	4	38*	3	5	6	4
O=C(Nc1ccc(F)c(Cl)c1)C1Cc2c(-c3ccc4c(c3)OCO4)ccnc2O1 (configuration not stated)	·	-29	-6	29*	·	·	3	7
COc1ccc(-c2nn(-c3ccccc3)cc2/C=C/C(=O)N(C)CC(=O)Nc2cccc(F)c2)cc1OC	·	-89	-101	26*	-120	·	13	26*
CC[C@@H](CCC1CCCCC1)CN(c1ccccc1)S(C)(=O)=O	·	2	-2	·	·	·	·	·
CN[C@H]1C[C@H]2c3[nH]c4c(-c5ccc6c(c5)OCO6)cccc4c3CCN2C[C@H]1[C@H](C)O	·	3	19	·	·	·	·	·
COc1cccc(S(=O)(=O)NCc2ccc(C(=O)Nc3ccc(Cl)c(Cl)c3)cc2)c1	5	-10	-17	35*	-38	-2	-1	6
Nc1cc(=O)[nH]c(SCC(=O)NNC(=O)c2ccccc2)n1	3	-5	-1	22*	1	-2	-1	5
CC(=O)NNC(=S)NC(=O)c1ccc(C)cc1	-6	11	5	23*	5	1	1	20*
O=S(=O)(Nc1cc(Sc2ncn[nH]2)c(O)c2ccccc12)c1ccccc1	·	9	21	2	·	·	·	·
Cc1c(NC(=S)NC(=O)c2cccc([N+](=O)[O-])c2)c(=O)n(-c2ccccc2)n1C	-3	12	1	-2	3	0	·	·
COC(=O)C[C@H]1CC[C@@H]2[C@H](COc3ccc(NC(=O)C(C)C)cc3C(=O)N2C)O1	·	-4	0	·	·	·	·	·
COc1ccc(OCc2cc(C(=O)N[C@H]3CCCCNC3=O)no2)c(Cl)c1	-1	2	-1	21*	1	3	1	0
CN1CCN(c2ccc(C(F)(F)F)cc2NC(=O)Nc2ccccc2)CC1	1	-3	10	4	-5	0	·	·
